{
  "source": "ChEMBL document CHEMBL1138216",
  "about": "“Design and synthesis of novel derivatives of the muscarinic agonist tetra(ethylene glycol)(3-methoxy-1,2,5-thiadiazol-4-yl) [3-(1-methyl-1,2,5,6-tetrahydropyrid-3-yl)-1,2,5-thiadiazol-4-yl] ether (CDD-0304): effects of structural modifications on the binding and activity at muscarinic receptor …” (J Med Chem, 2006)",
  "key": {"[1]": {"molecular_target": "Muscarinic acetylcholine receptor M1 (Homo sapiens, UniProt P11229, Q185E)", "assay_type": "functional, cell-based, L929"}, "[2]": {"molecular_target": "Muscarinic acetylcholine receptor M1 (Homo sapiens, UniProt P11229, T192A)", "sequence (P11229 whole entry T192A)": "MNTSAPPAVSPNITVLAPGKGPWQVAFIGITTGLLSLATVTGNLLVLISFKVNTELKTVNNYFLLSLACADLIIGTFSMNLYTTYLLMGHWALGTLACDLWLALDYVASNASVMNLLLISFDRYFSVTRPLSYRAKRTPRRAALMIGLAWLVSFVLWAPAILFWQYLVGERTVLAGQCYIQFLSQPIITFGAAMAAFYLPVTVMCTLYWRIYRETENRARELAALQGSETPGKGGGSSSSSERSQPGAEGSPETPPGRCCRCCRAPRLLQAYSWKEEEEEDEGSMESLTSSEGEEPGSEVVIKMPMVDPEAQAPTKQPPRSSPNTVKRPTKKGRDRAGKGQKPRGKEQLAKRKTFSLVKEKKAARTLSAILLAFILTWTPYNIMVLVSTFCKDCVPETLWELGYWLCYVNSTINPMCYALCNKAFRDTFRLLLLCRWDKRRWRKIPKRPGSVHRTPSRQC", "assay": "Inhibition of [3H](R)-QNB binding to human M1 receptor Thr192Ala mutant expressed in A9 L cells", "assay_type": "cell-based, A9L"}, "[3]": {"molecular_target": "T1, Muscarinic acetylcholine receptor M1/M5 chimeric protein (Homo sapiens) (UniProt P11229+P08912)", "T1 sequence (P11229 whole entry, looked up, change not shown, one chain of several)": "as the sequence (P11229 whole entry T192A) above, with A192T counted along it", "assay": "Agonist activity at human M1/M5(o2) chimeric receptor expressed in A9 L cells assessed as stimulation of phosphoinositide hydrolysis relative to carbachol", "assay_type": "functional, cell-based", "details": "L929", "how_it_was_run": "(§1)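 A9 L cells stably expressing the receptor, seeded 24 h, labelled overnight with 10 µCi/mL [3H]inositol in inositol-free DMEM; ligands in HBSS with 10 mM LiCl, 20 mM HEPES, 37 °C, 1 h; formic acid extraction, inositol phosphates counted by SPA beads.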"}, "[4]": {"tested_on": "T2, Muscarinic acetylcholine receptor M1 (Homo sapiens), P11229 [Q185E]", "T2 sequence (whole entry)": "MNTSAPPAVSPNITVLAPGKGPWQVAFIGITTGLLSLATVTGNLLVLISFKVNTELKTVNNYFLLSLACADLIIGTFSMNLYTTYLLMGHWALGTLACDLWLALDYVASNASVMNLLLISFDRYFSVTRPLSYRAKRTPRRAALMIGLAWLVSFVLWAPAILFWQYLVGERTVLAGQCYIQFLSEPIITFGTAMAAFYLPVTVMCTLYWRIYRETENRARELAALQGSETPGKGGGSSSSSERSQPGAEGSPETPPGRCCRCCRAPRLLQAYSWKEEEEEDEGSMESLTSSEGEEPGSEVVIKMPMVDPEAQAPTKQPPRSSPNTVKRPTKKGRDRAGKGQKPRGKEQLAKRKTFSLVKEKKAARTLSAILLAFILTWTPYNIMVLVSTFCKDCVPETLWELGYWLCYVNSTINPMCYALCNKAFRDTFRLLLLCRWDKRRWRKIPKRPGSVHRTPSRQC", "assay": "Agonist activity at human M1 receptor Q185E mutant expressed in A9 L cells assessed as stimulation of phosphoinositide hydrolysis relative to carbachol", "assay_type": "functional, cell-based", "details": "L929", "how_it_was_run": "as §1"}, "[5]": {"molecular_target": "T3, Muscarinic acetylcholine receptor M1/M5 chimeric protein (Homo sapiens, UniProt P08912+P11229)", "T3 sequence (P11229 whole entry)": "T2 sequence (whole entry) with E185Q", "T3 sequence (P08912 whole entry)": "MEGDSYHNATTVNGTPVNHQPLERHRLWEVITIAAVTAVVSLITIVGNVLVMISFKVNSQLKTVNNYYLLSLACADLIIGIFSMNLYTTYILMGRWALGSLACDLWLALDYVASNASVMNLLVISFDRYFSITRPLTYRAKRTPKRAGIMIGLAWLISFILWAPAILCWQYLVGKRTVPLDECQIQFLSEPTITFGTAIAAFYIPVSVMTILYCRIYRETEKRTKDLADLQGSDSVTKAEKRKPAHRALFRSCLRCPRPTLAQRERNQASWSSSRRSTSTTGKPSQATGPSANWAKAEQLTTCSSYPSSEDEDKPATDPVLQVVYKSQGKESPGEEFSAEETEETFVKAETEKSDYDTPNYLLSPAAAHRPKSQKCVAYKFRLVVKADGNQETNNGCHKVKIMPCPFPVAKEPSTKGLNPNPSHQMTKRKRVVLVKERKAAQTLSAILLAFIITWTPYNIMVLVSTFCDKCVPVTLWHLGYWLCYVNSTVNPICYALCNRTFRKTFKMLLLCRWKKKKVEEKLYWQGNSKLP", "assay": "Inhibition of [3H](R)-QNB binding to human M1/M5(o2o3) chimeric receptor expressed in A9 L cells", "assay_type": "cell-based, A9L"}, "[6]": {"molecular_target": "Muscarinic acetylcholine receptor M1 (Homo sapiens, UniProt P11229, E170K)", "sequence (P11229 whole entry E170K)": "as the sequence (P11229 whole entry T192A) above, with E170K, A192T counted along it", "assay_type": "functional, cell-based, L929"}, "[7]": {"molecular_target": "T3, Muscarinic acetylcholine receptor M1/M5 chimeric protein", "assay": "Agonist activity at human M1/M5(o3) chimeric receptor expressed in A9 L cells assessed as stimulation of phosphoinositide hydrolysis", "assay_type": "functional, cell-based, L929"}, "[8]": {"molecular_target": "T4, Muscarinic acetylcholine receptor M1 (Homo sapiens) (UniProt P11229)", "T4 sequence (whole entry)": "T2 sequence (whole entry) with E185Q", "assay": "Agonist activity at human M1 receptor expressed in A9 L cells assessed as stimulation of phosphoinositide hydrolysis relative to carbachol", "assay_type": "functional, cell-based", "details": "L929", "how_it_was_run": "as §1"}, "[9]": {"molecular_target": "T3, Muscarinic acetylcholine receptor M1/M5 chimeric protein", "assay": "Inhibition of [3H](R)-QNB binding to human M1/M5(o3) chimeric receptor expressed in A9 L cells", "assay_type": "cell-based, A9L"}, "[10]": {"molecular_target": "T1, Muscarinic acetylcholine receptor M1/M5 chimeric protein (Homo sapiens)", "assay": "Agonist activity at human M1/M5(o3) chimeric receptor expressed in A9 L cells assessed as stimulation of phosphoinositide hydrolysis relative to carbachol", "assay_type": "functional, cell-based", "details": "L929", "how_it_was_run": "as §1"}, "[11]": {"molecular_target": "T3, Muscarinic acetylcholine receptor M1/M5 chimeric protein", "assay": "Agonist activity at human M1/M5(o2) chimeric receptor expressed in A9 L cells assessed as stimulation of phosphoinositide hydrolysis", "assay_type": "functional, cell-based, L929"}, "[12]": {"molecular_target": "T1, Muscarinic acetylcholine receptor M1/M5 chimeric protein (Homo sapiens)", "assay": "Agonist activity at human M1/M5(o2o3) chimeric receptor expressed in A9 L cells assessed as stimulation of phosphoinositide hydrolysis relative to carbachol", "assay_type": "functional, cell-based", "details": "L929", "how_it_was_run": "as §1"}, "[13]": {"tested_on": "T5, Muscarinic acetylcholine receptor M1 (Homo sapiens), P11229 [E170K]", "T5 sequence (whole entry)": "T2 sequence (whole entry) with E170K, E185Q", "assay": "Agonist activity at human M1 receptor E170K mutant expressed in A9 L cells assessed as stimulation of phosphoinositide hydrolysis relative to carbachol", "assay_type": "functional, cell-based", "details": "L929", "how_it_was_run": "as §1"}, "[14]": {"molecular_target": "T6, Muscarinic acetylcholine receptor M5 (Homo sapiens) (UniProt P08912)", "T6 sequence (whole entry)": "T3 sequence (P08912 whole entry)", "assay": "Agonist activity at human M5 receptor expressed in A9 L cells assessed as stimulation of phosphoinositide hydrolysis relative to carbachol", "assay_type": "functional, cell-based", "details": "L929", "how_it_was_run": "as §1"}, "[15]": {"molecular_target": "T3, Muscarinic acetylcholine receptor M1/M5 chimeric protein", "assay": "Inhibition of [3H](R)-QNB binding to human M1/M5(o2) chimeric receptor expressed in A9 L cells", "assay_type": "cell-based, A9L"}},
  "note": "Substitutions are numbered along the chain they refer to. Active and inactive are the calls of the source. The calls are words filed in the database; no cut-off is given here.",
  "data": [
    {"smiles": "CN1CCC=C(c2nsnc2OCCOCCOCCOCCOc2nsnc2C2=CCCN(C)C2)C1", "values": [
      {"measurement": "EC50", "setting": "[1]", "value": 50.1, "unit": "nM"},
      {"measurement": "Ki", "setting": "[2]", "value": 100, "unit": "nM"},
      {"measurement": "Smax", "setting": "[3]", "value": 34, "unit": "%"},
      {"measurement": "Smax", "setting": "[4]", "value": 50, "unit": "%"},
      {"measurement": "Ki", "setting": "[5]", "value": 100, "unit": "nM"},
      {"measurement": "EC50", "setting": "[6]", "value": 10, "unit": "nM"},
      {"measurement": "EC50", "setting": "[7]", "value": 631, "unit": "nM"},
      {"measurement": "Smax", "setting": "[8]", "value": 69, "unit": "%"},
      {"measurement": "Ki", "setting": "[9]", "value": 20, "unit": "nM"},
      {"measurement": "Smax", "setting": "[10]", "value": 23, "unit": "%"},
      {"measurement": "EC50", "setting": "[11]", "value": 79.4, "unit": "nM"},
      {"measurement": "Smax", "setting": "[12]", "value": 2, "unit": "%"},
      {"measurement": "Smax", "setting": "[13]", "value": 66, "unit": "%"},
      {"measurement": "Activity", "setting": "[14]", "value": "inactive"},
      {"measurement": "Ki", "setting": "[15]", "value": 39.8, "unit": "nM"}
    ]}
  ]
}
